Measured values from ChEMBL document CHEMBL1128733 (J Med Chem, 1995).

How the values were obtained:
Histamine H3 receptor [1] = molecular target: T1, Histamine H3 receptor (Cavia porcellus, UniProt Q9JI35); experiment: Tested in vitro for antagonist activity against H3 receptor of guinea pig jejunum.; assay type: functional, tissue-based; conditions: read-out: pA2 (converted)
Method in brief: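 Isolated guinea pig jejunum segments were electrically stimulated, giving twitches from endogenous acetylcholine release. Antagonism was tested against cumulative (R)-α-methylhistamine concentration–response curves, using at least three antagonist concentrations. pA2 was the negative log of the Schild plot abscissal intercept. Tissues came from at least four animals, tested in triplicate; Student's t-test, p < 0.05.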

Histamine H1 receptor [2] = molecular target: T2, Histamine H1 receptor (Cavia porcellus, UniProt P31389); experiment: Binding affinity against H1 receptor of guinea pig by the displacement of [3H]mepyramine, bound to membranes of CHO cells; assay type: cell membranes
T2 sequence (P31389 whole entry): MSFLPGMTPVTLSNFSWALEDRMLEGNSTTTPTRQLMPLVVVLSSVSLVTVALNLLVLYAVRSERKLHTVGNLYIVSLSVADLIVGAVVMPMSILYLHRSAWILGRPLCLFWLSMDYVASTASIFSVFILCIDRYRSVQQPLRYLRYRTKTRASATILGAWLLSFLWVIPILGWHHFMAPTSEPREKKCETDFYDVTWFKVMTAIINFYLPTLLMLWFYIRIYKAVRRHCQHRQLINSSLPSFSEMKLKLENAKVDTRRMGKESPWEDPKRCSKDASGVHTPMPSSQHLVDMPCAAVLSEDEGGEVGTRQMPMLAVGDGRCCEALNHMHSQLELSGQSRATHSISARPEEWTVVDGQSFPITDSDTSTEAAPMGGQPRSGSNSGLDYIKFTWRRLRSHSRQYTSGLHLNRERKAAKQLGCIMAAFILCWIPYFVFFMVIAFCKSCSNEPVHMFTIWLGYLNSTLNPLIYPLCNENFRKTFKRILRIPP
Method in brief: (§1)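 Displacement of [3H]mepyramine from membranes of CHO cells expressing guinea pig H1 receptors. At least three independent experiments, each performed in triplicate.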

Histamine H2 receptor [3] = molecular target: T3, Histamine H2 receptor (Homo sapiens, UniProt P25021); experiment: Binding affinity against human H2 receptor by the displacement of [125I]iodoaminopotentidine, bound to membranes of CHO cells.; assay type: cell membranes
T3 sequence (P25021 whole entry): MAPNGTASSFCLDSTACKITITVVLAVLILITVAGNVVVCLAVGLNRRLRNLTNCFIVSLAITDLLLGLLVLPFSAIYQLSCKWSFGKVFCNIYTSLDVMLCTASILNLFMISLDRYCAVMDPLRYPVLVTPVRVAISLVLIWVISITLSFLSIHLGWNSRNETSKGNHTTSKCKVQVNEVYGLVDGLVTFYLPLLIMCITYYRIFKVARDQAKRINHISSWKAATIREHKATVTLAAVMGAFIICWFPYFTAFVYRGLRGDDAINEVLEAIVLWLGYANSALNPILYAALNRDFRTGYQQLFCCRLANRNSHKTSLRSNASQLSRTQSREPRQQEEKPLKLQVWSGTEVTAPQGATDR

[4] = molecular target: Histamine H3 receptor (Cavia porcellus) (UniProt Q9JI35); conditions: Ileum
Chain of Histamine H3 receptor (Cavia porcellus) (Q9JI35 whole entry): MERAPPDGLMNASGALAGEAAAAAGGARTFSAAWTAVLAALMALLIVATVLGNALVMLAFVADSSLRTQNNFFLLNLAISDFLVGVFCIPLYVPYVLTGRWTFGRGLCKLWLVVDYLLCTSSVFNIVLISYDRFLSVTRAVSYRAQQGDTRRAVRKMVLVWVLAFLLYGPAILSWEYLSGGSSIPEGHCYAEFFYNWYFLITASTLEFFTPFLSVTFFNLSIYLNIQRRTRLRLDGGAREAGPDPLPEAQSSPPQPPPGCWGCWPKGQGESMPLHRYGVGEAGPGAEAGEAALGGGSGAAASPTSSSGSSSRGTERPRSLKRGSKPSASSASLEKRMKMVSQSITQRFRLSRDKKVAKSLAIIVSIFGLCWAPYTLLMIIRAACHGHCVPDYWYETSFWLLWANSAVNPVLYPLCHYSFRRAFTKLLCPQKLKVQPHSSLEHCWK

Histamine H3 receptor [5] = molecular target: T1, Histamine H3 receptor; experiment: pD2 values against H3 receptor of guinea pig jejunum were determined.; assay type: tissue-based
Method in brief: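 Isolated guinea pig jejunum segments, electrically stimulated so that endogenous acetylcholine release evokes contractile twitches. Cumulative concentrations of the compound were added, and the concentration-dependent inhibition of the evoked twitches gave a concentration–response curve. Tissue from at least four animals was used, each tested in triplicate. Student's t-test, with p < 0.05 taken as significant.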

[6] = molecular target: Histamine H3 receptor (Cavia porcellus) (UniProt Q9JI35); conditions: Jejunum
Histamine H3 receptor [7] = molecular target: T1, Histamine H3 receptor; experiment: pA2 values against H3 receptor of guinea pig ileum were determined.; assay type: tissue-based; conditions: read-out: pA2 (converted)
Histamine H1 receptor [8] = molecular target: T2, Histamine H1 receptor; experiment: Binding affinity for H1 receptor of guinea pig by the displacement of [3H]mepyramine, bound to membranes of CHO cells; assay type: cell membranes; method in brief: as §1
Histamine H2 receptor [9] = molecular target: T3, Histamine H2 receptor; experiment: Binding affinity against human H2 receptor by the displacement of [125I]iodoaminopotentidine bound to membranes of CHO cells.; assay type: cell membranes
Method in brief: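 Displacement of [125I]iodoaminopotentidine from membranes of CHO cells expressing human H2 receptors. At least three independent experiments, each performed in triplicate.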

T1 sequence (Q9JI35 whole entry): as above

## NCCCCCCCCc1cnc[nH]1
Histamine H3 receptor [1]
  Kb: 1 µM
Histamine H1 receptor [2]
  Ki: 2.51 µM
Histamine H2 receptor [3]
  Ki: 31.6 µM

## N=C(N)SCCc1c[nH]cn1
[4]
  pD2: 8.1

## C[C@@H](N)Cc1c[nH]cn1
Histamine H3 receptor [5]
  pD2: 7.8

## NCCCCCCCCCCc1c[nH]cn1
Histamine H3 receptor [1]
  Kb: 1 µM
Histamine H1 receptor [2]
  Ki: 0.631 µM
Histamine H2 receptor [3]
  Ki: 20 µM

## NCCc1c[nH]cn1
[6]
  pD2: 6.2

## NCCCCCCc1cnc[nH]1
Histamine H3 receptor [1]
  Kb: 0.0158 µM
Histamine H1 receptor [2]
  Ki: 126 µM
Histamine H2 receptor [3]
  Ki: 200 µM

## N=C(N)SCCCc1c[nH]cn1
Histamine H3 receptor [7]
  Kb: 0.01 µM

## NCCCc1c[nH]cn1 [HOMOHISTAMINE]
Histamine H3 receptor [1]
  Kb: 1.26 µM
Histamine H1 receptor [2]
  Ki: > 1000 µM
Histamine H2 receptor [3]
  Ki: > 1000 µM

## NCCCCc1c[nH]cn1 [IMBUTAMINE]
Histamine H3 receptor [1]
  Kb: 0.02 µM
Histamine H1 receptor [8]
  Ki: 398 µM
Histamine H2 receptor [9]
  Ki: 794 µM

## NCc1c[nH]cn1
Histamine H3 receptor [1]
  Kb: > 1000 µM
Histamine H1 receptor [2]
  Ki: > 1000 µM
Histamine H2 receptor [3]
  Ki: > 1000 µM

## NCCCCCc1c[nH]cn1 [IMPENTAMINE]
Histamine H3 receptor [1]
  Kb: 0.00398 µM
Histamine H1 receptor [2]
  Ki: 126 µM
Histamine H2 receptor [3]
  Ki: 251 µM
